Laboratory results reported in publication PMC4361317 (Nuclear medicine and biology, 2014).
“Also recorded” adds a separate entry of the source. Where a SMILES comes first, the peptide text is derived from it. Bridges are numbered along the chain shown (N, C = ends). [ ]: non-standard residue; d: D form. Aoc = NCCCCCCCC(=O)O

Assays:
[1] = biological target: αvβ3 integrin receptor (Homo sapiens, UniProt P05106+P06756); assay type: binding
How it was run: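 M21 cells (1×10^5/well) were placed on 0.65 µm filter plates and incubated for 2 h at 25 °C with ~30,000 cpm 125I-echistatin and 10−11 to 10−4 M test compound. The binding medium was HEPES-buffered MEM pH 7.4 with BSA and phenanthroline. Bound and free ligand were separated by vacuum filtration with two ice-cold BSA/PBS pH 7.4 rinses, and the PVDF filters were gamma counted. Triplicate; IC50 calculated.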

[2] = biological target: MC1 receptor (Homo sapiens, UniProt Q01726); test: In vitro competitive binding, MC1 receptor, M21 human melanoma cells, ^125I-
How it was run: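 Intact M21 cells (1.5×10^5/well) were incubated for 2 h at 37 °C with ~30,000 cpm 125I-(Tyr2)-NDP-MSH plus 10−12 to 10−5 M test compound. Medium was MEM with 25 mM HEPES pH 7.4, 0.2% BSA and 0.3 mM 1,10-phenanthroline. Cells were rinsed twice with ice-cold 0.2% BSA/0.01 M PBS pH 7.4, lysed in 1 N NaOH for 5 min and gamma counted. Triplicate; IC50 calculated.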

[3] = tested on: M21 human melanoma-xenografted nude mice; details: mouse, in vivo; cited from earlier work

| IC50 [1] [nM] | binding affinity for αvβ3 integrin receptor (in words) ([1]; M21 cells) | IC50 [2] [nM] | Compound | αvβ3 integrin receptor binding affinity, compared with RGD-PEG2-(Arg^11)CCMSH ([1]; M21 cells) | MC1 receptor binding affinity, compared with RGD-PEG2-(Arg^11)CCMSH ([2]; M21 cells) | melanoma uptake relative to ^99mTc-RAD-Lys-(Arg^11)CCMSH [3] [times] | melanoma uptake relative to ^99mTc-RGD-Lys-(Arg^11)CCMSHscramble [3] [times] |
| --- | --- | --- | --- | --- | --- | --- | --- |
| 1130 ± 26 | low micromolar range | 1.5 ± 0.2 | CC(C)[C@H](NC(=O)[C@@H]1CCCN1C(=O)[C@H](CCCNC(=N)N)NC(=O)[C@H](CS)NC(=O)[C@H](Cc1c[nH]c2ccccc12)NC(=O)[C@H](CCCNC(=N)N)NC(=O)[C@@H](Cc1ccccc1)NC(=O)[C@H](Cc1c[nH]cn1)NC(=O)[C@H](CCC(=O)O)NC(=O)[C@H](CS)NC(=O)[C@H](CS)NC(=O)CCCCCCCNC(=O)[C@@H]1CC(=O)N[C@@H](CCCNC(=N)N)C(=O)NCC(=O)N[C@@H](CC(=O)O)C(=O)N[C@H](Cc2ccc(O)cc2)C(=O)N1)C(N)=O [RGD-Aoc-(Arg^11)CCMSH] (RGD[dY]D[Aoc]CCEH[dF]RWCRPV-NH2; lactam N-5) | stronger receptor binding affinity; also recorded: slightly stronger binding affinities | stronger receptor binding affinity; also recorded: slightly stronger binding affinities |  |  |
|  |  |  | cyclic(Arg-Gly-Asp-DTyr-Asp)-Lys-(^99mTc-[Cys^3,4,10, D-Phe^7, Arg^11]α-MSH3–13) (bicyclic or more) [^99mTc-RGD-Lys-(Arg^11)CCMSH] |  |  | 2.5 | 2.2 |
